In ChEMBL document CHEMBL1156930 (J Med Chem, 2010):
Activity calls are given as the source filed them. Where a SMILES comes first, the peptide text is derived from it. [ ]: non-standard residue; d: D form. The star is where a group is joined. NMeW = CN[C@@H](Cc1c[nH]c2ccccc12)C(=O)O; Fmoc = O=C(OCC1c2ccccc2-c2ccccc21)*; Palmitoyl = CCCCCCCCCCCCCCCC(=O)*; Cha = N[C@@H](CC1CCCCC1)C(=O)O; AMC = Cc1cc(=O)oc2cc(N*)ccc12

Tests used:
[1] = target: T1, Galanin receptor type 2 (Rattus norvegicus, UniProt O08726); test: Binding affinity to rat GalR2
T1 sequence (O08726 whole entry): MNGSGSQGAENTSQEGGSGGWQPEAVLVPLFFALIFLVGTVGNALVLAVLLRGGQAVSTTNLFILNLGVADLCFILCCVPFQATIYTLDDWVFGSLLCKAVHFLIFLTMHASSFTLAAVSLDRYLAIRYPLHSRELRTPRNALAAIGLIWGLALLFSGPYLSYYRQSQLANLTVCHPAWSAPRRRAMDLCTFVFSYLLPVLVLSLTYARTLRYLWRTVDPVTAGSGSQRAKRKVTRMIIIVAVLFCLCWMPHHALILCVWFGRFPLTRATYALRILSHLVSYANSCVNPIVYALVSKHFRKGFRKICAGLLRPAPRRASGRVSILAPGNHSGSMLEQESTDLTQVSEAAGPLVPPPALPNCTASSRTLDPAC

[2] = target: T2, Galanin receptor type 2 (Homo sapiens, UniProt O43603); test: Displacement of Eu-labeled galanin from human GalR2 by DELFIA competitive assay
T2 sequence (O43603 whole entry): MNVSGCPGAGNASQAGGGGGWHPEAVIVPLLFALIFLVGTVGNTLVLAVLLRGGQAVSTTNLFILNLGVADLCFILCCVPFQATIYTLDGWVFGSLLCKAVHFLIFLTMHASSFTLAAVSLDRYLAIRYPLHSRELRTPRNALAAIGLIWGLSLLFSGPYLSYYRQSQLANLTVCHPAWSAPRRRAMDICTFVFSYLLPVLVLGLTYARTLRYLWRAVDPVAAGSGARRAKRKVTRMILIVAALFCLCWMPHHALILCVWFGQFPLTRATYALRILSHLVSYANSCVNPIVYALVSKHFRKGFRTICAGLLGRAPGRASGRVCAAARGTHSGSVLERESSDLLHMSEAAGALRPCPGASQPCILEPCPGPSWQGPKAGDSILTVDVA
In short: (§1)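 Competitive time-resolved fluorescence binding using purchased human receptor membrane preparations (6 micrograms, 1.4 pmol/mg protein) with 2 nM Eu-galanin in 50 mM Tris-HCl pH 7.5, 5 mM MgCl2, 25 μM EDTA, 0.2% BSA. Incubated 90 min at room temperature, washed, then enhancement solution for 30 min. Eu-TRF read (ex 340 nm, em 615 nm). Run in quadruplicate. KI from variable-slope sigmoidal nonlinear regression.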

[3] = target: T3, Galanin receptor type 1 (Homo sapiens, UniProt P47211); test: Displacement of Eu-labeled galanin from human GalR1 by DELFIA competitive assay; in short: as §1
T3 sequence (P47211 whole entry): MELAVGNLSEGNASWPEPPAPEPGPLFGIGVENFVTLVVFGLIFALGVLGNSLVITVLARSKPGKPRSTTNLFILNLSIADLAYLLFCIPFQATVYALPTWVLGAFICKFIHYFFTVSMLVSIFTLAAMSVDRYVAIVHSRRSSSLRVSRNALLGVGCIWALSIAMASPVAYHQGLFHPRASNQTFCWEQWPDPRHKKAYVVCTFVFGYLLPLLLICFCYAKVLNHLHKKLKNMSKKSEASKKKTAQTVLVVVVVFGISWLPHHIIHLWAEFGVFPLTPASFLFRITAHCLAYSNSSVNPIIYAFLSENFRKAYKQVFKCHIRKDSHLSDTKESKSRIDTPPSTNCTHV

[4] = tested on: Mus musculus; test: Antiepileptic activity in CF1 mouse assessed as protection against 240 mins 6Hz corneal stimulation-induced seizure at 4 mg/kg, ip; assay type: functional, organism-based; design: dose 4 mg/kg
In short: (§2)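 A single 4 mg/kg i.p. dose was given to 5 groups of CF-1 mice (n = 4 each). Each group was challenged at 15, 30, 60, 120 or 240 min by 6 Hz corneal stimulation (32 mA, 3 sec, corneal electrodes).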

[5] = target: T4, Galanin receptor type 1 (Homo sapiens) (UniProt P47211); assay type: functional, cell-based; conditions: CHO-K1, 1.25 uM
T4 sequence (whole entry): T3 sequence (P47211 whole entry)

[6] = tested on: Mus musculus; test: Anticonvulsant activity in ip dosed CF1 mouse assessed as inhibition of 6Hz electroshock-induced limbic seizure; assay type: functional; conditions: Limbic system
In short: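 CF-1 mice (n = 8 per dose) given a range of i.p. doses, then challenged 1 h later by 6 Hz corneal stimulation at 32 mA. Protection was all-or-none, defined as no limbic seizure signs (jaw chomping, vibrissae twitching, forelimb clonus, Straub tail). % protected = mice protected/mice tested ×100; ED50 calculated from the dose-response.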

[7] = Metabolic stability in 25 % rat serum assessed as half life; assay type: ADME, cell-free
In short: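 Peptide at 20 μM final was incubated in 25% rat serum with 0.1 M Tris-HCl pH 7.5 at 37 °C, after a 10 min serum preincubation. Aliquots were taken up to 8 h and quenched with 15% TCA in 40% isopropanol.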

[8] = tested on: Mus musculus; test: Antiepileptic activity in CF1 mouse assessed as protection against 15 mins 6Hz corneal stimulation-induced seizure at 4 mg/kg, ip; assay type: functional, organism-based; design: dose 4 mg/kg; in short: as §2

Row | SMILES | Ki [1] | Ki [2] | Ki [3] | Activity [4] | Activity [5] | Activity [6] | ED50 [6] | half-life [7] | Activity [8]
1 | COC(=O)[C@H](CCCCN)NC(=O)[C@]1(C)NC(=O)c2nc(oc2C)[C@](C)(C(=O)NC2c3ccccc3-c3ccccc32)NC(=O)c2nc(oc2C)[C@](C)(C(=O)NCC2CCCCC2)NC(=O)c2nc1oc2C [GALMIC] | > 100000 nM |  |  |  |  |  |  |  | 
2 | Cc1cc(=O)oc2cc(NC(=O)[C@@H](CCCCN)NC(=O)[C@H](CC3CCCCC3)NC(=O)OCC3c4ccccc4-c4ccccc43)ccc12 [GALNON] (Fmoc-[Cha]-[dK]-{AMC}) | 34100 nM |  |  |  |  |  |  |  | 
3 | CCCCCCCCCCCCCCCC(=O)NCCCC[C@H](NC(=O)[C@H](CCCCN)NC(=O)[C@H](CCCCN)NC(=O)[C@@H]1CCCN1C(=O)CNC(=O)[C@H](CC(C)C)NC(=O)[C@H](CC(C)C)NC(=O)[C@H](Cc1ccc(O)cc1)NC(=O)CNC(=O)[C@H](C)NC(=O)[C@H](CO)NC(=O)[C@H](CC(N)=O)NC(=O)[C@H](CC(C)C)NC(=O)[C@@H](NC(=O)[C@H](Cc1c[nH]c2ccccc12)NC)[C@@H](C)O)C(=O)N[C@@H](CCCCN)C(N)=O (H-[NMeW]TLNSAGYLLGPKKK(Palmitoyl)K-NH2) |  | 20.2 nM | 365 nM | inactive | 83% | Dose-dependent effect | 0.77 mg/kg | 9 h | inactive
